Assay results published in ChEMBL document CHEMBL4145598, “Discovery and Development of 8-Substituted Cycloberberine Derivatives as Novel Antibacterial Agents against MRSA” (ACS Med Chem Lett, 2018).

Legend:
Type in all cases: functional
[1] = test system: Staphylococcus aureus; test: Antimicrobial activity against methicillin-sensitive Staphylococcus aureus ATCC 29213 after 18 hrs by agar dilution assay; conditions: ATCC 29213, 18 h
[2] = test system: Staphylococcus aureus; test: Antimicrobial activity against methicillin-sensitive Staphylococcus aureus isolate 15 after 18 hrs by agar dilution assay; conditions: isolate 15, 18 h
[3] = test system: Staphylococcus aureus; test: Antimicrobial activity against methicillin-sensitive Staphylococcus aureus isolate 13-17 after 18 hrs by agar dilution assay; conditions: isolate 13-17, 18 h
[4] = test system: Staphylococcus aureus; test: Antimicrobial activity against methicillin-sensitive Staphylococcus aureus isolate 13-19 after 18 hrs by agar dilution assay; conditions: isolate 13-19, 18 h
[5] = test system: Staphylococcus aureus; test: Antimicrobial activity against methicillin-sensitive Staphylococcus aureus isolate 13-20 after 18 hrs by agar dilution assay; conditions: isolate 13-20, 18 h
[6] = test system: Staphylococcus aureus; test: Antimicrobial activity against methicillin-sensitive Staphylococcus aureus isolate 13-21 after 18 hrs by agar dilution assay; conditions: isolate 13-21, 18 h
[7] = test system: Staphylococcus epidermidis; test: Antimicrobial activity against methicillin-sensitive Staphylococcus epidermidis ATCC 12228 after 18 hrs by agar dilution assay; conditions: ATCC 12228, 18 h
[8] = test system: Staphylococcus epidermidis; test: Antimicrobial activity against methicillin-sensitive Staphylococcus epidermidis isolate 13-1 after 18 hrs by agar dilution assay; conditions: isolate 13-1, 18 h
[9] = test system: Staphylococcus saprophyticus; test: Antimicrobial activity against Staphylococcus saprophyticus ATCC 15305 after 18 hrs by agar dilution assay; conditions: ATCC 15305, 18 h
[10] = test system: Staphylococcus hominis; test: Antimicrobial activity against Staphylococcus hominis ATCC 35982 after 18 hrs by agar dilution assay; conditions: ATCC 35982, 18 h
[11] = test system: Staphylococcus aureus; test: Antimicrobial activity against methicillin-resistant Staphylococcus aureus ATCC 33591 after 18 hrs by agar dilution assay; conditions: ATCC 33591, 18 h
In short: (§1)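 Drug-resistant S. aureus (MRSA/VISA) panel. It includes ATCC reference strains and clinical isolates from patients in Chinese hospitals. MIC was determined by standard methods and reported in μg/mL, with levofloxacin as the reference drug.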

[12] = test system: Staphylococcus aureus; test: Antimicrobial activity against methicillin-resistant Staphylococcus aureus isolate 13-18 after 18 hrs by agar dilution assay; conditions: isolate 13-18, 18 h; in short: as §1
[13] = test system: Staphylococcus aureus; test: Antimicrobial activity against methicillin-resistant Staphylococcus aureus isolate 13-23 after 18 hrs by agar dilution assay; conditions: isolate 13-23, 18 h; in short: as §1
[14] = test system: Staphylococcus aureus; test: Antimicrobial activity against methicillin-resistant Staphylococcus aureus isolate 12-3 after 18 hrs by agar dilution assay; conditions: isolate 12-3, 18 h; in short: as §1
[15] = test system: Staphylococcus aureus; test: Antimicrobial activity against methicillin-resistant Staphylococcus aureus isolate 12-8 after 18 hrs by agar dilution assay; conditions: isolate 12-8, 18 h; in short: as §1
[16] = test system: Staphylococcus aureus; test: Antimicrobial activity against methicillin-resistant Staphylococcus aureus isolate 12-13 after 18 hrs by agar dilution assay; conditions: isolate 12-13, 18 h; in short: as §1
[17] = test system: Staphylococcus aureus; test: Antimicrobial activity against methicillin-resistant Staphylococcus aureus isolate 12-16 after 18 hrs by agar dilution assay; conditions: isolate 12-16, 18 h; in short: as §1
[18] = test system: Staphylococcus aureus; test: Antimicrobial activity against methicillin-resistant Staphylococcus aureus ATCC-BAA-1708 after 18 hrs by agar dilution assay; conditions: ATCC-BAA-1708, 18 h; in short: as §1
[19] = test system: Staphylococcus aureus; test: Antimicrobial activity against vancomycin-intermediate Staphylococcus aureus ATCC 700698 after 18 hrs by agar dilution assay; conditions: ATCC 700698, 18 h
In short: (§2)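 MICs in μg/mL against drug-resistant S. aureus (MRSA/VISA) by standard methods, with levofloxacin as the reference drug. ATCC strains were used.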

[20] = test system: Staphylococcus aureus; test: Antimicrobial activity against vancomycin-intermediate Staphylococcus aureus ATCC 700699 after 18 hrs by agar dilution assay; conditions: ATCC 700699, 18 h; in short: as §2

Compound	MIC [1] [mg/L]	MIC [2] [mg/L]	MIC [3] [mg/L]	MIC [4] [mg/L]	MIC [5] [mg/L]	MIC [6] [mg/L]	MIC [7] [mg/L]	MIC [8] [mg/L]	MIC [9] [mg/L]	MIC [10] [mg/L]	MIC [11] [mg/L]	MIC [12] [mg/L]	MIC [13] [mg/L]	MIC [14] [mg/L]	MIC [15] [mg/L]	MIC [16] [mg/L]	MIC [17] [mg/L]	MIC [18] [mg/L]	MIC [19] [mg/L]	MIC [20] [mg/L]
COc1ccc2c(c[n+]3c4c2ccc2c5c(cc(c24)CC3)OCO5)c1NCc1ccco1.[Cl-]	32	32	32	16	32	32	32	64	32	32	64	64	64	32	64	32	64	> 64	> 64	> 64
COc1ccc2c(c[n+]3c4c2ccc2c5c(cc(c24)CC3)OCO5)c1NC(=O)CC1CCCC1.[Cl-]	8	8	8	8	8	8	8	8	32	8	8	8	8	8	8	16	8	4	64	4
COc1ccc2c(c[n+]3c4c2ccc2c5c(cc(c24)CC3)OCO5)c1OCC(=O)c1ccccc1OC(F)(F)F.[Br-]	8	16	8	8	8	8	4	16	4	4	8	8	8	16	8	4	4	32	> 64	> 64
COc1ccc2c(c[n+]3c4c2ccc2c5c(cc(c24)CC3)OCO5)c1OCC(=O)c1ccc(F)cc1.[Br-]	64	8	16	8	16	8	8	8	32	32	8	16	8	8	8	8	16	64	> 64	> 64
COc1ccc2c(c[n+]3c4c2ccc2c5c(cc(c24)CC3)OCO5)c1OCC(=O)c1ccc(C(F)(F)F)cc1.[Br-]	> 64	> 64	> 64	> 64	> 64	> 64	> 64	> 64	> 64	> 64	> 64	> 64	> 64	> 64	> 64	> 64	> 64	> 64	> 64	> 64
COc1ccc2c(c[n+]3c4c2ccc2c5c(cc(c24)CC3)OCO5)c1NC(=O)c1ccccn1.[Cl-]	> 64	> 64	> 64	> 64	> 64	> 64	> 64	> 64	> 64	> 64	> 64	> 64	> 64	> 64	> 64	> 64	> 64	> 64	> 64	> 64
COc1ccc2c(c[n+]3c4c2ccc2c5c(cc(c24)CC3)OCO5)c1OCC(=O)C(C)(C)C.[Br-]	32	64	32	32	32	32	32	32	32	16	32	32	32	32	64	32	32	32	> 64	> 64
COc1ccc2c(c[n+]3c4c2ccc2c5c(cc(c24)CC3)OCO5)c1OCC(=O)c1ccc(C)cc1.[Br-]	4	8	4	4	8	4	2	8	4	4	4	4	4	4	8	4	4	8	> 64	> 64
COc1ccc2c(c[n+]3c4c2ccc2c5c(cc(c24)CC3)OCO5)c1OCC(=O)C1CC1.[Br-]	> 64	> 64	> 64	> 64	> 64	> 64	> 64	> 64	> 64	> 64	> 64	> 64	> 64	> 64	> 64	> 64	> 64	> 64	> 64	> 64
